# Test results: ChEMBL document CHEMBL2401636, “Investigation of the noncovalent binding mode of covalent proteasome inhibitors around the transition state by combined use of cyclopropylic strain-based conformational restriction and computational modeling” (J Med Chem, 2013)
# Key:
# [1] = Cytotoxicity against human HS-Sultan cells after 72 hrs; format: functional, cell-based
# [2] = Inhibition of chymotrypsin-like activity of human 20S proteasome using succinyl-Leu-Leu-Val-Tyr-4-methylcoumaryl-7-amide as substrate after 60 mins by fluorescence assay
# [3] = test system: KB; assay: Cytotoxicity against human KB cells after 72 hrs; format: functional, cell-based
# [4] = test system: HCT-116; assay: Cytotoxicity against human HCT116 cells after 72 hrs; format: functional, cell-based; details: HCT-116, 72 h
# [5] = Half life in TEAA buffer at 7.5 mM by RP-HPLC analysis; format: physicochemical
# Summary of the method: (§1)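 Water-soluble analogues incubated at 37 °C in 0.1 M TEAA buffer, pH 7.4, or in human AB serum. Compound remaining was followed over time by HPLC, and the half-life was derived. Buffer half-lives are given in hours and serum half-lives in minutes.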
# [6] = Half life in human AB serum at 23 mM by RP-HPLC analysis; format: ADME, cell-free; summary of the method: as §1
# [7] = Inhibition proteasome (unknown origin); parameters: species or system Homo sapiens
smiles,measurement,setting,value
CC[C@H](C)[C@@H]1C(=O)O[C@H]1C(=O)N[C@H]1C[C@H]1C[C@@H](CCc1ccccc1)NC(=O)[C@H](C)NC(=O)OCc1ccccc1,IC50,[1],870 nM
same,IC50,[2],5.7 nM
same,IC50,[3],2600 nM
CC[C@H](C)[C@@H]1C(=O)O[C@H]1C(=O)N[C@H]1C[C@H]1C[C@@H](CCc1ccccc1)NC(=O)c1ccc2ccccc2c1,IC50,[2],33 nM
CC[C@H](C)[C@@H]1C(=O)O[C@H]1C(=O)N[C@H]1C[C@H]1C[C@@H](CCc1ccccc1)NC(=O)[C@H](C)NC(=O)c1ccc2ccccc2c1,IC50,[2],10 nM
CC[C@H](C)[C@@H]1C(=O)O[C@H]1C(=O)N[C@H]1C[C@H]1[C@@H](C)[C@@H](CCc1ccccc1)NC(=O)[C@H](C)NC(=O)c1ccc2ccccc2c1,IC50,[2],42 nM
CC[C@H](C)[C@@H]1C(=O)O[C@H]1C(=O)N[C@H]1C[C@H]1[C@@H](C)[C@@H](CCc1ccccc1)NC(=O)[C@H](C)NC(=O)OCc1ccccc1,IC50,[1],310 nM
same,IC50,[2],47 nM
same,IC50,[3],1700 nM
same,IC50,[4],630 nM
CC[C@H](C)[C@@H]1C(=O)O[C@H]1C(=O)N[C@H]1C[C@H]1[C@@H](C)[C@@H](CCc1ccccc1)NC(=O)c1ccc2ccccc2c1,IC50,[2],140 nM
CC[C@H](C)[C@@H]1C(=O)O[C@H]1C(=O)N[C@H]1C[C@H]1[C@H](C)[C@@H](CCc1ccccc1)NC(=O)[C@H](C)NC(=O)OCc1ccccc1,IC50,[1],1800 nM
same,IC50,[2],280 nM
same,IC50,[3],> 10000 nM
same,IC50,[4],> 10000 nM
CC[C@H](C)[C@@H]1C(=O)O[C@H]1C(=O)N[C@H]1C[C@H]1[C@H](C)[C@@H](CCc1ccccc1)NC(=O)c1ccc2ccccc2c1,IC50,[2],750 nM
CC[C@H](C)[C@@H]1C(=O)O[C@H]1C(=O)N[C@H]1C[C@H]1[C@H](C)[C@@H](CCc1ccccc1)NC(=O)[C@H](C)NC(=O)c1ccc2ccccc2c1,IC50,[2],630 nM
CC[C@H](C)[C@@H]1C(=O)O[C@H]1C(=O)N[C@H]1C[C@H]1[C@@H](C)[C@@H](CCc1ccccc1)NC(=O)[C@H](C)N,half-life at 7500 µM,[5],840 min
same,half-life at 23000 µM,[6],4.2 min
CC[C@H](C)[C@@H]1C(=O)O[C@H]1C(=O)N[C@H]1C[C@H]1[C@H](C)[C@@H](CCc1ccccc1)NC(=O)[C@H](C)N,half-life at 7500 µM,[5],1260 min
same,half-life at 23000 µM,[6],4.7 min
CC[C@H](C)[C@@H]1C(=O)O[C@H]1C(=O)N[C@H]1C[C@H]1C[C@@H](CCc1ccccc1)NC(=O)[C@H](C)N (mixture of isomers),half-life at 7500 µM,[5],600 min
same,half-life at 23000 µM,[6],2.3 min
CC[C@H](C)[C@@H]1C(=O)O[C@H]1C(=O)N[C@H]1C[C@H]1C[C@H](NC(=O)[C@H](C)N)C(=O)O [BELACTOSIN A],IC50,[7],304 nM
same,IC50,[2],1440 nM
